Our source for the ED50, AD50 and Protection values is ChEMBL document CHEMBL1121528, “Synthesis and pharmacology of 8-amino-3-(cyclopropylmethyl)-1,2,3,4,5,6-hexahydro-cis-6,11-dimethyl-2,6-methano-3-benzazocine and related compounds” (1980).

Experiment [1] has as its system Mus musculus. The experiment is described as follows: Effective dose required for its agonist activity in mouse by acetylcholine writhing test after sc administration. It is filed as functional. The gist of the method: (§1)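 Agonist (analgesic) screens: modified D'Amour-Smith tail-flick, phenylquinone-induced writhing, acetylcholine-induced writhing (mouse), and rat bradykinin test. Compounds given sc or po.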
On the technique in general: In writhing tests, fewer writhes than in controls are read as antinociception.

The subject of experiment [2] is Rattus norvegicus. The experiment is described as follows: Analgesic dose required for its phenazocine antagonistic activity in rat after peroral administration. It counts as functional. The gist of the method: (§2)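 Narcotic antagonist activity in rats by the Harris–Pierson tail-flick procedure against phenazocine, with compounds given orally. AD50 reported in mg/kg with 95% confidence limits, calculated as free base.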

In experiment [3] the test system is Rattus norvegicus. The experiment is described as follows: Analgesic dose required for its phenazocine antagonistic activity in rat after peroral administration; ? = Questionable activity. It is filed as functional, organism-based. The gist of the method:
as §2

The test system of experiment [4] is Mus musculus. The experiment is described as follows: Effective dose required for its agonist activity in acetylcholine test after sc administration. It is filed as functional. The gist of the method: as §1
Experiment [5] relates to Rattus norvegicus. The experiment is described as follows: Effective dose required for its agonist activity in rat bradykinin test after po administration. It is filed as functional. The gist of the method: as §1
The subject of experiment [6] is Rattus norvegicus. The experiment is described as follows: Analgesic dose required for its narcotic activity in Phenazocine after sc administration. It counts as functional.
The species entered for experiment [7] is Rattus norvegicus. The experiment is described as follows: Analgesic dose required for its narcotic activity in morphine. It is filed as functional.
Experiment [8] deals with Rattus norvegicus. The experiment is described as follows: Effective dose required for its agonist activity in rat bradykinin test after sc administration. It is filed as functional. The gist of the method:
as §1

Experiment [9] has as its system Mus musculus. The experiment can be described thus: Effective dose required for its agonist activity in phenylquinone test after po administration. It counts as functional. The gist of the method: as §1
The test system of experiment [10] is Rattus norvegicus. The experiment is described as follows: Analgesic dose required for its narcotic activity in meperidine after sc administration. It counts as functional.
The test system of experiment [11] is Rattus norvegicus. The experiment can be described thus: Effective dose required for its agonist activity in rat tail flick test after sc administration; I = inactive. It counts as functional, organism-based. The gist of the method:
as §1

In experiment [12] the test system is Mus musculus. The experiment is described as follows: Effective dose required for its agonist activity in mouse by phenylquinone test after sc administration. It counts as functional. The gist of the method: as §1
For experiment [13], the system named is Rattus norvegicus. The experiment can be described thus: Analgesic dose required for its narcotic activity in meperidine after po administration. It is filed as functional.
Experiment [14] relates to Mus musculus. The experiment can be described thus: Effective dose required for its agonist activity in acetylcholine test after po administration. It counts as functional. The gist of the method: as §1
In experiment [15] the test system is Rattus norvegicus. The experiment is described as follows: Analgesic dose required for its narcotic activity in Phenazocine after po administration. It is filed as functional.
The subject of experiment [16] is Rattus norvegicus. The experiment is described as follows: Analgesic dose required for its narcotic activity morphine after po administration. It counts as functional.
Experiment [17] deals with Rattus norvegicus. The experiment is described as follows: Analgesic dose required for its narcotic activity in morphine after sc administration. It counts as functional.
Experiment [18] relates to Mus musculus. The experiment is described as follows: Effective dose required for its agonist activity in Phenylquinone writhing test after sc administration. It is filed as functional. The gist of the method: as §1
The species named for experiment [19] is Rattus norvegicus. The experiment is described as follows: Tested for peroral analgesic dose required for its narcotic activity in meperidine. It is filed as functional.
In experiment [20] the test system is Rattus norvegicus. The experiment is described as follows: Analgesic dose required for its phenazocine antagonistic activity in rat after peroral administration; I = inactive at 40. It is filed as functional, organism-based. The gist of the method: as §2
The subject of experiment [21] is Rattus norvegicus. The experiment is described as follows: Analgesic dose required for its narcotic activity in Phenazocine after peroral administration. It counts as functional.
For experiment [22], the system named is Rattus norvegicus. The experiment can be described thus: Effective dose required for its agonist activity in bradykinin test after sc administration. It is filed as functional. The gist of the method:
as §1

Experiment [23] has as its system Rattus norvegicus. The experiment is described as follows: Analgesic dose required for its narcotic activity in meperidine after peroral administration. It counts as functional.
Experiment [24] has as its system Rattus norvegicus. The experiment can be described thus: Analgesic dose required for its narcotic activity morphine after peroral administration. It is filed as functional.
Experiment [25] relates to Rattus norvegicus. The experiment is described as follows: analgesic dose required for its phenazocine antagonistic activity in rat after peroral administration; I = inactive. It counts as functional, organism-based. The gist of the method: as §2

The source made the active and inactive calls. The calls are words filed in the database; no cut-off is given here.

Take `C=CCN1CC[C@]2(C)c3cc(N)ccc3CC1[C@@H]2C`: in the experiment with Mus musculus [1], the ED50 (in general, the midpoint of the dose-response relation) is 2.5 mg/kg. The AD50 with Rattus norvegicus [2] is 1.5 mg/kg.
In the experiment with Mus musculus [1], `CCCNc1ccc2c(c1)[C@@]1(C)CCN(CC3CC3)C(C2)[C@@H]1C` registered an ED50 of 1.2 mg/kg. For the same molecule, the AD50 entry in the experiment with Rattus norvegicus [3] was “Questionable activity”.
Regarding `C[C@H]1C2Cc3ccc(N)cc3[C@@]1(C)CCN2CC1CC1`, the ED50 in the experiment on Mus musculus [4] came to 0.8 mg/kg; with Rattus norvegicus [5], 8.1 mg/kg; in the experiment on Rattus norvegicus [8] it was 1.2 mg/kg; in the experiment on Mus musculus [9], 7.2 mg/kg; with Mus musculus [12], 1.4 mg/kg; in the experiment with Mus musculus [14] it was 3.2 mg/kg. Further, the AD50 amounted to 2.7 mg/kg with Rattus norvegicus [6]; 3.7 mg/kg in the experiment listed under Rattus norvegicus [7]; 2 mg/kg in the experiment on Rattus norvegicus [10]; 8.8 mg/kg in the experiment on Rattus norvegicus [13]; 10 mg/kg in the experiment on Rattus norvegicus [15]; 15 mg/kg in the experiment with Rattus norvegicus [16]. The ED50 entry in the experiment on Rattus norvegicus [11] was “inactive”.
In the case of `CC(C)=CCN1CC[C@]2(C)c3cc(O)ccc3C[C@H]1[C@H]2C` [(+)-PENTAZOCINE], the AD50 in the experiment on Rattus norvegicus [17] was determined as 9 mg/kg; in the experiment on Rattus norvegicus [6], 6.3 mg/kg; in the experiment on Rattus norvegicus [10], 3.9 mg/kg; in the experiment with Rattus norvegicus [13], 68 mg/kg; in the experiment on Rattus norvegicus [15], 76 mg/kg; in the experiment on Rattus norvegicus [16], 140 mg/kg. This molecule gave a Protection with Rattus norvegicus [5] of 40 mg/kg. Besides, the ED50 in the experiment on Rattus norvegicus [8] is 2.6 mg/kg; in the experiment on Mus musculus [9], 95 mg/kg; in the experiment with Mus musculus [12], 3.8 mg/kg. The ED50 entry in the experiment on Rattus norvegicus [11] was “inactive”.
In the experiment on Mus musculus [18], `C[C@H]1C2Cc3ccc([N+](=O)[O-])cc3[C@@]1(C)CCN2CC1CC1.Cl` showed an ED50 of 24 mg/kg. The molecule further registered an AD50 in the experiment listed under Rattus norvegicus [19] of 9.6 mg/kg.
Molecule `CCCCNc1ccc2c(c1)[C@@]1(C)CCN(CC3CC3)C(C2)[C@@H]1C` yielded an ED50 in the experiment on Mus musculus [1] of 1 mg/kg. The AD50 result in the experiment on Rattus norvegicus [20] is “inactive”.
Consider `CNc1ccc2c(c1)[C@@]1(C)CCN(CC3CC3)C(C2)[C@@H]1C`, for which, in the experiment with Mus musculus [1], it took a dose of 0.44 mg/kg to reach the 50% effect level (ED50). This molecule gave an AD50 in the experiment on Rattus norvegicus [2] of 1.35 mg/kg.
In turn, `C[C@H]1C2Cc3ccc(NCc4ccccc4)cc3[C@@]1(C)CCN2CC1CC1` returned an AD50 in the experiment on Rattus norvegicus [2] of 1 mg/kg.
In the experiment with Mus musculus [1], `CC(C)CN1CC[C@]2(C)c3cc(N)ccc3CC1[C@@H]2C` returned an ED50 of 1.5 mg/kg. This molecule registered an AD50 with Rattus norvegicus [2] of 9.4 mg/kg.
In the case of `C[C@H]1C2Cc3ccc(N(C)C)cc3[C@@]1(C)CCN2CC1CC1`, it took a dose of 0.79 mg/kg to reach the 50% effect level with Mus musculus [1] (ED50).
In the case of `C[C@H]1[C@H]2Cc3ccc(O)cc3[C@]1(C)CCN2CC1CC1` [CYCLAZOCINE], the AD50 in the experiment with Rattus norvegicus [17] worked out at 0.029 mg/kg; in the experiment with Rattus norvegicus [6] it was 0.028 mg/kg; with Rattus norvegicus [21] it was 3.1 mg/kg; in the experiment with Rattus norvegicus [10], 0.019 mg/kg; in the experiment with Rattus norvegicus [23], 4.2 mg/kg; in the experiment on Rattus norvegicus [24], 4.3 mg/kg. The ED50 in the experiment on Rattus norvegicus [5] came out at 3.7 mg/kg; with Mus musculus [9], 3.6 mg/kg; with Rattus norvegicus [22], 0.04 mg/kg; with Mus musculus [12] it was 0.04 mg/kg. In addition, in the experiment on Rattus norvegicus [11], the ED50 entry is “inactive”.
Molecule `CCNc1ccc2c(c1)[C@@]1(C)CCN(CC3CC3)C(C2)[C@@H]1C` showed an ED50 in the experiment with Mus musculus [1] of 1.3 mg/kg. Also, the AD50 entry in the experiment on Rattus norvegicus [20] is “inactive”.
The molecule `C[C@H]1C2Cc3ccc(NCC4CC4)cc3[C@@]1(C)CCN2CC1CC1.Cl` displayed an ED50 in the experiment on Mus musculus [1] of 0.7 mg/kg. In the experiment on Rattus norvegicus [2], this molecule had an AD50 of 8 mg/kg.
Consider `C[C@H]1C2Cc3ccc(N)cc3[C@@]1(C)CCN2`, for which, in the experiment on Mus musculus [1], the 50% effect level (ED50) was put at a dose of 6.1 mg/kg. Besides, the AD50 entry in the experiment with Rattus norvegicus [25] was “inactive”.
For `CCCN1CC[C@]2(C)c3cc(N)ccc3CC1[C@@H]2C`, in the experiment with Mus musculus [1], the 50% effect level (ED50) was put at a dose of 5.6 mg/kg. In addition, the AD50 in the experiment with Rattus norvegicus [2] amounted to 2 mg/kg.
